Measured values reported in ChEMBL document CHEMBL1177787, “In vitro and in vivo antimalarial evaluation of semi-synthetic derivatives of gomphostenin” (Bioorg Med Chem Lett, 2010).

Key:
Plasmodium falciparum [1] = assay: Antiplasmodial activity against chloroquine-sensitive Plasmodium falciparum MRC2 infected in human erythrocytes after 24 hrs by Giemsa staining; assay type: functional, organism-based; details: MRC2, 24 h
How it was run: (§1)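 Parasites grown in human B(+) erythrocytes in RPMI-1640 with 25 mM HEPES, 10% human AB(+) serum, 0.2% sodium bicarbonate, 5% CO2. Ring-stage cultures synchronized, parasitemia set to 1–1.5% with fresh RBC. Twofold serial dilutions (ethanol stock, final ethanol ≤0.5%), duplicate wells, 37 °C for 24 h. Giemsa smears: schizonts per 100 asexual parasites; inhibition = (1 − Nt/Nc) × 100; IC50 derived.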

Plasmodium falciparum [2] = assay: Antiplasmodial activity against chloroquine-resistant Plasmodium falciparum RKL9 after 24 hrs by Giemsa staining; assay type: functional, organism-based; details: RKL9, 24 h; how it was run: as §1
Plasmodium berghei [3] = assay: Antimalarial activity against chloroquine-sensitive Plasmodium berghei ANKA infected in Swiss mice (Mus musculus) assessed as parasitaemia at 150 mg/kg, perorally for 4 days measured on day 5; assay type: functional; details: route oral
How it was run: (§2)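 Four-day suppressive test: Swiss albino mice inoculated i.p. on day 0 with 0.2 ml infected blood carrying about 1 × 10⁷ P. berghei ANKA parasitized RBC. Compounds suspended in saline with 0.5% Tween-80 and given orally from shortly after inoculation, day 0–3. Groups of five mice; the vehicle group was the negative control. Tail-blood thin films were read on day 4 (fifth day), counting parasitized cells per 600 erythrocytes.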

Plasmodium berghei [4] = assay: Antimalarial activity against chloroquine-sensitive Plasmodium berghei ANKA infected in Swiss mice (Mus musculus) assessed as parasitaemia at 100 mg/kg, perorally for 4 days measured on day 5; assay type: functional; details: route oral; how it was run: as §2
Plasmodium berghei [5] = assay: Antimalarial activity against chloroquine-sensitive Plasmodium berghei ANKA infected in Swiss mice (Mus musculus) assessed as parasitaemia at 50 mg/kg, perorally for 4 days measured on day 5; assay type: functional; details: route oral; how it was run: as §2
Plasmodium berghei [6] = assay: Antimalarial activity against chloroquine-sensitive Plasmodium berghei ANKA infected in Swiss mice (Mus musculus) assessed as suppression of parasitaemia at 150 mg/kg, perorally for 4 days measured on day 5 relative to control; assay type: functional; details: route oral; how it was run: as §2
Plasmodium berghei [7] = assay: Antimalarial activity against chloroquine-sensitive Plasmodium berghei ANKA infected in Swiss mice (Mus musculus) assessed as suppression of parasitaemia at 100 mg/kg, perorally for 4 days measured on day 5 relative to control; assay type: functional; details: route oral; how it was run: as §2
Plasmodium berghei [8] = assay: Antimalarial activity against chloroquine-sensitive Plasmodium berghei ANKA infected in Swiss mice (Mus musculus) assessed as suppression of parasitaemia at 50 mg/kg, perorally for 4 days measured on day 5 relative to control; assay type: functional; details: route oral; how it was run: as §2
Plasmodium berghei [9] = assay: Antimalarial activity against chloroquine-sensitive Plasmodium berghei ANKA infected in Swiss mice (Mus musculus) assessed as parasitaemia at 5 mg/kg, perorally for 4 days measured on day 5; assay type: functional; details: route oral; how it was run: as §2
Plasmodium berghei [10] = assay: Antimalarial activity against chloroquine-sensitive Plasmodium berghei ANKA infected in Swiss mice (Mus musculus) assessed as suppression of parasitaemia at 5 mg/kg, perorally for 4 days measured on day 5 relative to control; assay type: functional; details: route oral; how it was run: as §2

Compound | IC50 (Plasmodium falciparum [1]) | IC50 (Plasmodium falciparum [2]) | further results
CC1=CC(=O)C[C@H]2[C@](C)(CCC3=CCOC3=O)[C@H](COCc3ccc(C(F)(F)F)cc3)CC[C@]12C | 4.8 µM | 4.4 µM | Activity (Plasmodium berghei [3]): 11.5%; Activity (Plasmodium berghei [4]): 12.4%; Activity (Plasmodium berghei [5]): 17.5%; inhibition in vivo at 150 mg/kg (Plasmodium berghei [6]): 65.9%; inhibition in vivo at 100 mg/kg (Plasmodium berghei [7]): 63.2%; inhibition in vivo at 50 mg/kg (Plasmodium berghei [8]): 48.4%
CC1=CC(=O)C[C@H]2[C@](C)(CCC3=CCOC3=O)[C@H](COCc3ccc(Cl)cc3)CC[C@]12C | 14 µM | 18.8 µM | 
COc1ccc(COC(=O)OC[C@@H]2CC[C@]3(C)C(C)=CC(=O)C[C@H]3[C@]2(C)CCC2=CCOC2=O)cc1 | 37.6 µM | 47.7 µM | 
CC1=CC(=O)C[C@H]2[C@](C)(CCC3=CCOC3=O)[C@H](COS(C)(=O)=O)CC[C@]12C | 69.9 µM | 73.3 µM | 
CC1=CC(=O)C[C@H]2[C@](C)(CCC3=CCOC3=O)[C@H](COC(=O)OCc3ccccc3)CC[C@]12C | 42.2 µM | 43.9 µM | 
CC1=CC(=O)C[C@H]2[C@](C)(CCC3=CCOC3=O)[C@H](COS(=O)(=O)c3ccc(C)cc3)CC[C@]12C | 26.1 µM | 45.8 µM | 
CC1=CC(=O)C[C@H]2[C@](C)(CCC3=CCOC3=O)[C@H](COC(=O)C(C)(C)C)CC[C@]12C | 78.5 µM | 84.9 µM | 
CC1=CC(=O)C[C@H]2[C@](C)(CCC3=CCOC3=O)[C@H](COCc3ccc(F)cc3)CC[C@]12C | 8.3 µM | 8.1 µM | Activity (Plasmodium berghei [3]): 10.3%; Activity (Plasmodium berghei [4]): 22.3%; Activity (Plasmodium berghei [5]): 26.4%; inhibition in vivo at 150 mg/kg (Plasmodium berghei [6]): 69.4%; inhibition in vivo at 100 mg/kg (Plasmodium berghei [7]): 33.2%; inhibition in vivo at 50 mg/kg (Plasmodium berghei [8]): 21.7%
COC[C@@H]1CC[C@]2(C)C(C)=CC(=O)C[C@H]2[C@]1(C)CCC1=CCOC1=O | 94.4 µM | 88.9 µM | 
CCN(CC)CCCC(C)Nc1ccnc2cc(Cl)ccc12.O=P(O)(O)O.O=P(O)(O)O (configuration not stated) [CHLOROQUINE PHOSPHATE] |  |  | Activity (Plasmodium berghei [9]): 1.07%; inhibition in vivo at 5 mg/kg (Plasmodium berghei [10]): 96.8%
